Test results published in ChEMBL document CHEMBL1150393, “Evaluation of radiolabeled (hetero)aromatic analogues of N-(2-diethylaminoethyl)-4-iodobenzamide for imaging and targeted radionuclide therapy of melanoma” (J Med Chem, 2008).

What was measured:
[1] = Partition coefficient, log P in phosphate buffer solution at pH 7.4; assay type: physicochemical
Method in brief: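 Shake-flask partition: 50 µM [¹²⁵I]-labelled compound in phosphate buffer pH 7.4 was mixed with 2 mL n-octanol. Each phase was γ-counted, P was taken as the octanol/buffer activity ratio, and log P was reported.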

[2] = Drug excretion in mouse B16-F0 cells bearing C57BL/6 mouse urine at 0.74 to 0.92 MBq, iv after 72 hrs; assay type: ADME, organism-based; settings: in vivo
Method in brief: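 Urine was collected from two B16-F0 tumour-bearing C57BL6 mice for up to 72 h after iv tail-vein injection of the [¹²⁵I]-labelled compound (0.1 µmol). Samples were counted to give cumulative urinary excretion as %ID.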

[3] = Biodistribution in tumor of C57BL/6 mouse bearing mouse B16-F0 cells at 0.74 to 0.92 MBq, iv after 3 hrs; assay type: ADME, organism-based, Neoplasm; settings: in vivo
Method in brief: (§1)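 [¹²⁵I]-labelled compound given iv by tail vein (0.1 µmol per mouse) to male C57BL6 mice bearing s.c. B16-F0 flank tumours (5 × 10⁵ cells in PBS). Two mice per time point were killed by CO₂, frozen in liquid nitrogen and cut into 40 µm cryosections, eight slices per mouse. Slice radioactivity was read on a multiwire proportional counter, converted to kBq/g and reported as %ID/g.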

[4] = Biodistribution in tumor of C57BL/6 mouse bearing mouse B16-F0 cells at 0.74 to 0.92 MBq, iv after 6 hrs; assay type: ADME, organism-based, Neoplasm; settings: in vivo; method in brief: as §1
[5] = Biodistribution in tumor of C57BL/6 mouse bearing mouse B16-F0 cells at 0.74 to 0.92 MBq, iv after 24 hrs; assay type: ADME, organism-based, Neoplasm; settings: in vivo; method in brief: as §1
[6] = Biodistribution in tumor of C57BL/6 mouse bearing mouse B16-F0 cells at 0.74 to 0.92 MBq, iv after 72 hrs; assay type: ADME, organism-based, Neoplasm; settings: in vivo; method in brief: as §1
[7] = Ratio of drug level in tumor to liver of C57BL/6 mouse bearing mouse B16-F0 cells at 0.74 to 0.92 MBq, iv after 3 hrs; assay type: ADME, organism-based; settings: in vivo
Method in brief: (§2)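 Tumour and organ radioactive concentrations came from whole-body cryosection counting (40 µm slices, eight per mouse, two mice per time) after tail-vein injection of the [¹²⁵I]-labelled compound (0.1 µmol) into male C57BL6 mice bearing s.c. B16-F0 melanoma. Each value is the ratio of the tumour concentration to the organ concentration.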

[8] = Ratio of drug level in tumor to liver of C57BL/6 mouse bearing mouse B16-F0 cells at 0.74 to 0.92 MBq, iv after 24 hrs; assay type: ADME, organism-based; settings: in vivo; method in brief: as §2
[9] = Ratio of drug level in tumor to lung of C57BL/6 mouse bearing mouse B16-F0 cells at 0.74 to 0.92 MBq, iv after 1 hr; assay type: ADME, organism-based; settings: in vivo; method in brief: as §2
[10] = Ratio of drug level in tumor to lung of C57BL/6 mouse bearing mouse B16-F0 cells at 0.74 to 0.92 MBq, iv after 6 hrs; assay type: ADME, organism-based; settings: in vivo; method in brief: as §2
[11] = Ratio of drug level in tumor to brain of C57BL/6 mouse bearing mouse B16-F0 cells at 0.74 to 0.92 MBq, iv after 1 hr; assay type: ADME, organism-based; settings: in vivo; method in brief: as §2
[12] = Biodistribution in Stomach content of C57BL/6 mouse bearing mouse B16-F0 cells at 0.74 to 0.92 MBq, iv after 1 hr; assay type: ADME, organism-based; settings: in vivo
Method in brief: (§3)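 Male C57BL6 mice with s.c. left-flank B16-F0 melanoma (5 × 10⁵ cells in PBS). Two mice per time point frozen in liquid nitrogen after CO₂ sacrifice. Eight 40 µm whole-body cryosections per mouse read by multiwire proportional counter. cpm/mm² converted to kBq/g and expressed as %ID/g.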

[13] = Biodistribution in Stomach content of C57BL/6 mouse bearing mouse B16-F0 cells at 0.74 to 0.92 MBq, iv after 6 hrs; assay type: ADME, organism-based; settings: in vivo; method in brief: as §3
[14] = Biodistribution in Stomach content of C57BL/6 mouse bearing mouse B16-F0 cells at 0.74 to 0.92 MBq, iv after 24 hrs; assay type: ADME, organism-based; settings: in vivo; method in brief: as §3
Muscle tissue [15] = assay: Biodistribution in muscle of C57BL/6 mouse bearing mouse B16-F0 cells at 0.74 to 0.92 MBq, iv after 1 hr; assay type: ADME, organism-based; settings: in vivo; method in brief: as §3
Muscle tissue [16] = assay: Biodistribution in muscle of C57BL/6 mouse bearing mouse B16-F0 cells at 0.74 to 0.92 MBq, iv after 3 hrs; assay type: ADME, organism-based; settings: in vivo; method in brief: as §3
Muscle tissue [17] = assay: Biodistribution in muscle of C57BL/6 mouse bearing mouse B16-F0 cells at 0.74 to 0.92 MBq, iv after 6 hrs; assay type: ADME, organism-based; settings: in vivo; method in brief: as §3
Pancreas = assay: Biodistribution in pancreas of C57BL/6 mouse bearing mouse B16-F0 cells at 0.74 to 0.92 MBq, iv after 1 hr; assay type: ADME, organism-based; settings: in vivo; method in brief: as §3
Spleen [18] = assay: Biodistribution in spleen of C57BL/6 mouse bearing mouse B16-F0 cells at 0.74 to 0.92 MBq, iv after 3 hrs; assay type: ADME, organism-based; settings: in vivo; method in brief: as §1
Spleen [19] = assay: Biodistribution in spleen of C57BL/6 mouse bearing mouse B16-F0 cells at 0.74 to 0.92 MBq, iv after 6 hrs; assay type: ADME, organism-based; settings: in vivo; method in brief: as §1
Kidney [20] = assay: Biodistribution in kidney of C57BL/6 mouse bearing mouse B16-F0 cells at 0.74 to 0.92 MBq, iv after 1 hr; assay type: ADME, organism-based; settings: in vivo; method in brief: as §3
Kidney [21] = assay: Biodistribution in kidney of C57BL/6 mouse bearing mouse B16-F0 cells at 0.74 to 0.92 MBq, iv after 3 hrs; assay type: ADME, organism-based; settings: in vivo; method in brief: as §3
Kidney [22] = assay: Biodistribution in kidney of C57BL/6 mouse bearing mouse B16-F0 cells at 0.74 to 0.92 MBq, iv after 6 hrs; assay type: ADME, organism-based; settings: in vivo; method in brief: as §3
Blood [23] = assay: Biodistribution in blood of C57BL/6 mouse bearing mouse B16-F0 cells at 0.74 to 0.92 MBq, iv after 1 hr; assay type: ADME, organism-based; settings: in vivo; method in brief: as §3
Blood [24] = assay: Biodistribution in blood of C57BL/6 mouse bearing mouse B16-F0 cells at 0.74 to 0.92 MBq, iv after 3 hrs; assay type: ADME, organism-based; settings: in vivo; method in brief: as §3
Blood [25] = assay: Biodistribution in blood of C57BL/6 mouse bearing mouse B16-F0 cells at 0.74 to 0.92 MBq, iv after 6 hrs; assay type: ADME, organism-based; settings: in vivo; method in brief: as §3
Thyroid gland [26] = assay: Biodistribution in thyroid of C57BL/6 mouse bearing mouse B16-F0 cells at 0.74 to 0.92 MBq, iv after 3 hrs; assay type: ADME, organism-based; settings: in vivo; method in brief: as §1
Thyroid gland [27] = assay: Biodistribution in thyroid of C57BL/6 mouse bearing mouse B16-F0 cells at 0.74 to 0.92 MBq, iv after 6 hrs; assay type: ADME, organism-based; settings: in vivo; method in brief: as §1
Thyroid gland [28] = assay: Biodistribution in thyroid of C57BL/6 mouse bearing mouse B16-F0 cells at 0.74 to 0.92 MBq, iv after 24 hrs; assay type: ADME, organism-based; settings: in vivo; method in brief: as §1
[29] = Biodistribution in uvea of C57BL/6 mouse bearing mouse B16-F0 cells at 0.74 to 0.92 MBq, iv after 1 hr; assay type: ADME, organism-based, Uveal tract; settings: in vivo; method in brief: as §1
[30] = Biodistribution in uvea of C57BL/6 mouse bearing mouse B16-F0 cells at 0.74 to 0.92 MBq, iv after 3 hrs; assay type: ADME, organism-based, Uveal tract; settings: in vivo; method in brief: as §1
[31] = Biodistribution in uvea of C57BL/6 mouse bearing mouse B16-F0 cells at 0.74 to 0.92 MBq, iv after 6 hrs; assay type: ADME, organism-based, Uveal tract; settings: in vivo; method in brief: as §1
[32] = Biodistribution in uvea of C57BL/6 mouse bearing mouse B16-F0 cells at 0.74 to 0.92 MBq, iv after 24 hrs; assay type: ADME, organism-based, Uveal tract; settings: in vivo; method in brief: as §1
[33] = Biodistribution in uvea of C57BL/6 mouse bearing mouse B16-F0 cells at 0.74 to 0.92 MBq, iv after 72 hrs; assay type: ADME, organism-based, Uveal tract; settings: in vivo; method in brief: as §1

`CCN(CC)CCNC(=O)c1c[nH]c2ccc([125I])cc2c1=O.Cl.Cl` showed a logD [1] of 1.3, an Activity [2] of 23.8% and a Drug uptake [3] of 4.1 % ID/g. It also gave a Drug uptake [4] of 5.8 % ID/g, a Drug uptake [5] of 2.7 % ID/g and a Drug uptake [6] of 2.4 % ID/g. For the same compound, the Ratio [7] was 2.2, the Ratio [8] was 39.14 and the Ratio [9] was 2.28. For the same compound, the Ratio [10] was 38.73, the Ratio [11] was 67 and the Drug uptake [12] was 12.74 % ID/g. The Drug uptake [13] was 22.27 % ID/g, the Drug uptake [14] was 0.13 % ID/g and the Drug uptake (Muscle tissue [15]) was 0.92 % ID/g. It also gave a Drug uptake (Muscle tissue [16]) of 0.13 % ID/g, a Drug uptake (Muscle tissue [17]) of 0.01 % ID/g and a Drug uptake (Pancreas) of 5.74 % ID/g. For the same compound, the Drug uptake (Spleen [18]) was 0.28 % ID/g, the Drug uptake (Spleen [19]) was 0.26 % ID/g and the Drug uptake (Kidney [20]) was 2.8 % ID/g. For the same compound, the Drug uptake (Kidney [21]) was 0.8 % ID/g, the Drug uptake (Kidney [22]) was 0.2 % ID/g and the Drug uptake (Blood [23]) was 0.42 % ID/g. It also gave a Drug uptake (Blood [24]) of 0.23 % ID/g, a Drug uptake (Blood [25]) of 0.17 % ID/g and a Drug uptake (Thyroid gland [26]) of 4.33 % ID/g. For the same compound, the Drug uptake (Thyroid gland [27]) was 8.55 % ID/g, the Drug uptake (Thyroid gland [28]) was 5.09 % ID/g and the Drug uptake [29] was 5.12 % ID/g. For the same compound, the Drug uptake [30] was 5.66 % ID/g, the Drug uptake [31] was 5.18 % ID/g and the Drug uptake [32] was 3.5 % ID/g. For the same compound, the Drug uptake [33] was 6.79 % ID/g.
